Legend:
Mus musculus [1] = experiment: Gastrointestinal toxicity in Swiss albino mouse assessed as ulcerogenic effect at 100 mg/kg, po; assay type: organism-based; set-up: dose 100 mg/kg, route oral; conditions: in vivo
Method in brief: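 Male Swiss albino mice (20–25 g), food withdrawn one day before with water allowed, at least six per group. Dosed orally as a suspension in distilled water with 0.5% CMC; controls got vehicle. Taken from the p-benzoquinone writhing test (i.p. 2.5% PBQ 60 min post-dose), then killed under deep ether anesthesia. Stomachs were opened along the great curvature and checked under a dissecting microscope for lesions or bleeding; scored as ulcerated/total animals.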

Mus musculus [2] = experiment: Analgesic activity in Swiss albino mouse assessed as inhibition of para-benzoquinone-induced abdominal writhing response at 100 mg/kg, po administered 60 mins prior to para-benzoquinone challenge measured after 15 mins; assay type: functional, Abdomen; set-up: scale not given: the % may be the effect or the level left
Method in brief: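 Male Swiss albino mice (20–25 g) were fasted overnight with water allowed, at least 6 per group. Oral dosing used a 0.5% CMC suspension, and vehicle was given to controls. Then 0.1 ml/10 g of 2.5% (v/v) p-benzoquinone was injected i.p. Writhings were counted for 15 min, starting 5 min after injection. Inhibition is expressed as % of control, mean ± SEM, ANOVA/Student–Newman–Keuls.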

Mus musculus [3] = experiment: Antiinflammatory activity in Swiss albino mouse assessed as inhibition of carrageenan-induced paw edema at 10 mg/kg, po administered before 60 mins of carrageenan-challenge measured after 270 mins; assay type: functional
Method in brief: (§1)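 Fasted male Swiss albino mice (20–25 g), n≥6, were dosed orally in 0.5% CMC suspension, with vehicle for controls. Carrageenan (0.5 mg/25 μl in saline) was injected subplantar into the right hind paw and saline into the left. The right–left footpad thickness difference was measured by dial caliper every 90 min over 6 h. Inhibition was calculated versus control, mean ± SEM.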

Mus musculus [4] = experiment: Antiinflammatory activity in Swiss albino mouse assessed as inhibition of carrageenan-induced paw edema at 10 mg/kg, po administered before 60 mins of carrageenan-challenge measured after 360 mins; assay type: functional; method in brief: as §1
Mus musculus [5] = experiment: Antiinflammatory activity in Swiss albino mouse assessed as inhibition of carrageenan-induced paw edema at 10 mg/kg, po administered before 60 mins of carrageenan-challenge measured after 90 mins; assay type: functional; method in brief: as §1
Mus musculus [6] = experiment: Antiinflammatory activity in Swiss albino mouse assessed as inhibition of carrageenan-induced paw edema at 10 mg/kg, po administered before 60 mins of carrageenan-challenge measured after 180 mins; assay type: functional; method in brief: as §1

| Compound | Activity (Mus musculus [1]) | also measured |
| --- | --- | --- |
| CC(=O)Oc1ccccc1C(=O)O [ASPIRIN] | Toxic | Activity (Mus musculus [2]): 48.7% |
| COc1ccc2c(c1)c(CC(=O)O)c(C)n2C(=O)c1ccc(Cl)cc1 [INDOMETHACIN] | Toxic | inhibition in vivo at 10 mg/kg (Mus musculus [3]): 37.4%; inhibition in vivo at 10 mg/kg (Mus musculus [4]): 40.4%; inhibition in vivo at 10 mg/kg (Mus musculus [5]): 34.4%; inhibition in vivo at 10 mg/kg (Mus musculus [6]): 32.8% |
| COc1ccc(/C=N/NC(=O)Cn2nc(N3CCN(c4ccc(Cl)cc4)CC3)ccc2=O)cc1 | Non-toxic | – |
| COc1ccc(/C=N/NC(=O)Cn2nc(N3CCN(c4cccc(Cl)c4)CC3)ccc2=O)cc1 | Non-toxic | – |
| Cc1ccc(/C=N/NC(=O)Cn2nc(N3CCN(c4ccc(Cl)cc4)CC3)ccc2=O)cc1 | Non-toxic | – |
| Cc1ccc(/C=N/NC(=O)Cn2nc(N3CCN(c4cccc(Cl)c4)CC3)ccc2=O)cc1 | Non-toxic | – |
| COc1ccc(/C=N/NC(=O)Cn2nc(N3CCN(c4ccccn4)CC3)ccc2=O)cc1 | Non-toxic | – |
| Cc1ccc(/C=N/NC(=O)Cn2nc(N3CCN(c4ccccn4)CC3)ccc2=O)cc1 | Non-toxic | – |

Reference: ChEMBL document CHEMBL1153644, “Synthesis and analgesic and anti-inflammatory activities 6-substituted-3(2H)-pyridazinone-2-acetyl-2-(p-substituted/nonsubstituted benzal)hydrazone derivatives” (Eur J Med Chem, 2009)
